# Results: ChEMBL document CHEMBL2311499, “Synthesis, antiproliferative activity and tubulin targeting effect of acridinone and dioxophenothiazine derivatives” (Eur J Med Chem, 2013)
# The source made the active and inactive calls. The rule behind the calls is not given here.
# What was measured:
# [1] = Inhibition of bovine tubulin polymerization after 1 hr; parameters: species or system Bos taurus
# HT-29 [2] = assay: Antiproliferative activity against human HT-29 cells after 72 hrs by MTT assay; format: functional, cell-based; conditions: HT-29, 72 h
# Outline: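 HT29 cells were seeded at (1.6–1.8) × 10⁴ per well in medium with 10% FBS, serum-starved after 72 h, and treated the following day for 72 h. Viability was read by MTT (4 mg/mL, 4 h, 37 °C, 5% CO₂) with SDS/HCl solubilisation and absorbance at 570 nm. IC50 is the concentration giving 50% inhibition of proliferation relative to untreated controls.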
# CAL-33 [3] = assay: Cell cycle arrest in human CAL33 cells assessed as accumulation at S phase at 0.5 uM after 24 hrs flow cytometry; format: functional
# Outline: (§1)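 Flow cytometry: 2.5–4 × 10⁵ cells were seeded in 6-well plates, grown 24 h, then treated for 24 h. Floating and adherent cells were pooled and fixed in cold 70% ethanol for 24 h. Results are reported as the percentage of cells in sub-G1, G1, S and G2 phases.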
# HT-29 [4] = assay: Cell cycle arrest in human HT-29 cells assessed as accumulation at G1 phase at 0.5 uM after 24 hrs flow cytometry; format: functional; outline: as §1
# CAL-33 [5] = assay: Cell cycle arrest in human CAL33 cells assessed as accumulation at G1 phase at 0.5 uM after 24 hrs flow cytometry; format: functional; outline: as §1
# HT-29 [6] = assay: Cell cycle arrest in human HT-29 cells assessed as accumulation at sub-G1 phase at 0.5 uM after 24 hrs flow cytometry; format: functional; outline: as §1
# CAL-33 [7] = assay: Cell cycle arrest in human CAL33 cells assessed as accumulation at sub-G1 phase at 0.5 uM after 24 hrs flow cytometry; format: functional; outline: as §1
# CAL-33 [8] = assay: Cell cycle arrest in human CAL33 cells assessed as accumulation at G2 phase at 0.5 uM after 24 hrs flow cytometry; format: functional; outline: as §1
# HT-29 [9] = assay: Cell cycle arrest in human HT-29 cells assessed as accumulation at S phase at 0.5 uM after 24 hrs flow cytometry; format: functional; outline: as §1
# HT-29 [10] = assay: Cell cycle arrest in human HT-29 cells assessed as accumulation at G2 phase at 0.5 uM after 24 hrs flow cytometry; format: functional; outline: as §1
# HL-60 [11] = assay: Cell cycle arrest in human HL60 cells assessed as accumulation at G1 phase at 0.5 uM after 24 hrs flow cytometry; format: functional; outline: as §1
# HL-60 [12] = assay: Cell cycle arrest in human HL60 cells assessed as accumulation at sub-G1 phase at 0.5 uM after 24 hrs flow cytometry; format: functional; outline: as §1
# DU-145 = assay: Antiproliferative activity against human DU145 cells after 72 hrs by MTT assay; format: functional, cell-based; conditions: DU-145, 72 h
# Outline: (§2)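 MTT viability readout. Cells were seeded at (1.6–1.8) × 10⁴ per well in medium with 10% FBS. After 72 h they were serum-deprived, then treated next day with a range of concentrations. MTT (4 mg/mL) was added for 4 h at 37 °C, 5% CO₂, followed by SDS/HCl lysis and absorbance at 570 nm. IC50 is the concentration giving 50% inhibition of proliferation relative to untreated controls.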
# PC-3 = assay: Antiproliferative activity against human PC3 cells after 72 hrs by MTT assay; format: functional, cell-based; conditions: PC-3, 72 h; outline: as §2
# CAL-33 [13] = assay: Antiproliferative activity against human CAL33 cells after 72 hrs by MTT assay; format: functional, cell-based; conditions: CAL-33, 72 h; outline: as §2
# HL-60 [14] = assay: Antiproliferative activity against human HL60 cells after 72 hrs by MTT assay; format: functional, cell-based; conditions: HL-60, 72 h; outline: as §2
# HL-60 [15] = assay: Cell cycle arrest in human HL60 cells assessed as accumulation at S phase at 0.5 uM after 24 hrs flow cytometry; format: functional; outline: as §1
# HL-60 [16] = assay: Cell cycle arrest in human HL60 cells assessed as accumulation at G2 phase at 5 uM after 24 hrs flow cytometry; format: functional; outline: as §1
# HT-29 [17] = assay: Cell cycle arrest in human HT-29 cells assessed as accumulation at G2 phase at 5 uM after 24 hrs flow cytometry; format: functional; outline: as §1
# CAL-33 [18] = assay: Cell cycle arrest in human CAL33 cells assessed as accumulation at G2 phase at 5 uM after 24 hrs flow cytometry; format: functional; outline: as §1
# HL-60 [19] = assay: Cell cycle arrest in human HL60 cells assessed as accumulation at S phase at 5 uM after 24 hrs flow cytometry; format: functional; outline: as §1
# CAL-33 [20] = assay: Cell cycle arrest in human CAL33 cells assessed as accumulation at S phase at 5 uM after 24 hrs flow cytometry; format: functional; outline: as §1
# HT-29 [21] = assay: Cell cycle arrest in human HT-29 cells assessed as accumulation at S phase at 5 uM after 24 hrs flow cytometry; format: functional; outline: as §1
# HL-60 [22] = assay: Cell cycle arrest in human HL60 cells assessed as accumulation at G1 phase at 5 uM after 24 hrs flow cytometry; format: functional; outline: as §1
# HT-29 [23] = assay: Cell cycle arrest in human HT-29 cells assessed as accumulation at G1 phase at 5 uM after 24 hrs flow cytometry; format: functional; outline: as §1
# CAL-33 [24] = assay: Cell cycle arrest in human CAL33 cells assessed as accumulation at G1 phase at 5 uM after 24 hrs flow cytometry; format: functional; outline: as §1
# HL-60 [25] = assay: Cell cycle arrest in human HL60 cells assessed as accumulation at sub-G1 phase at 5 uM after 24 hrs flow cytometry; format: functional; outline: as §1
# CAL-33 [26] = assay: Cell cycle arrest in human CAL33 cells assessed as accumulation at sub-G1 phase at 5 uM after 24 hrs flow cytometry; format: functional; outline: as §1
# HT-29 [27] = assay: Cell cycle arrest in human HT-29 cells assessed as accumulation at sub-G1 phase at 5 uM after 24 hrs flow cytometry; format: functional; outline: as §1
# HL-60 [28] = assay: Cell cycle arrest in human HL60 cells assessed as accumulation at G2 phase at 0.5 uM after 24 hrs flow cytometry; format: functional; outline: as §1
# [29] = target: DNA topoisomerase 2-alpha (Homo sapiens) (UniProt P11388); assay: Inhibition of human topoisomerase 2-mediated supercoiled plasmid DNA cleavage at 50 uM after 30 min by agarose gel electrophoresis
# Chain of DNA topoisomerase 2-alpha (Homo sapiens) (P11388 whole entry): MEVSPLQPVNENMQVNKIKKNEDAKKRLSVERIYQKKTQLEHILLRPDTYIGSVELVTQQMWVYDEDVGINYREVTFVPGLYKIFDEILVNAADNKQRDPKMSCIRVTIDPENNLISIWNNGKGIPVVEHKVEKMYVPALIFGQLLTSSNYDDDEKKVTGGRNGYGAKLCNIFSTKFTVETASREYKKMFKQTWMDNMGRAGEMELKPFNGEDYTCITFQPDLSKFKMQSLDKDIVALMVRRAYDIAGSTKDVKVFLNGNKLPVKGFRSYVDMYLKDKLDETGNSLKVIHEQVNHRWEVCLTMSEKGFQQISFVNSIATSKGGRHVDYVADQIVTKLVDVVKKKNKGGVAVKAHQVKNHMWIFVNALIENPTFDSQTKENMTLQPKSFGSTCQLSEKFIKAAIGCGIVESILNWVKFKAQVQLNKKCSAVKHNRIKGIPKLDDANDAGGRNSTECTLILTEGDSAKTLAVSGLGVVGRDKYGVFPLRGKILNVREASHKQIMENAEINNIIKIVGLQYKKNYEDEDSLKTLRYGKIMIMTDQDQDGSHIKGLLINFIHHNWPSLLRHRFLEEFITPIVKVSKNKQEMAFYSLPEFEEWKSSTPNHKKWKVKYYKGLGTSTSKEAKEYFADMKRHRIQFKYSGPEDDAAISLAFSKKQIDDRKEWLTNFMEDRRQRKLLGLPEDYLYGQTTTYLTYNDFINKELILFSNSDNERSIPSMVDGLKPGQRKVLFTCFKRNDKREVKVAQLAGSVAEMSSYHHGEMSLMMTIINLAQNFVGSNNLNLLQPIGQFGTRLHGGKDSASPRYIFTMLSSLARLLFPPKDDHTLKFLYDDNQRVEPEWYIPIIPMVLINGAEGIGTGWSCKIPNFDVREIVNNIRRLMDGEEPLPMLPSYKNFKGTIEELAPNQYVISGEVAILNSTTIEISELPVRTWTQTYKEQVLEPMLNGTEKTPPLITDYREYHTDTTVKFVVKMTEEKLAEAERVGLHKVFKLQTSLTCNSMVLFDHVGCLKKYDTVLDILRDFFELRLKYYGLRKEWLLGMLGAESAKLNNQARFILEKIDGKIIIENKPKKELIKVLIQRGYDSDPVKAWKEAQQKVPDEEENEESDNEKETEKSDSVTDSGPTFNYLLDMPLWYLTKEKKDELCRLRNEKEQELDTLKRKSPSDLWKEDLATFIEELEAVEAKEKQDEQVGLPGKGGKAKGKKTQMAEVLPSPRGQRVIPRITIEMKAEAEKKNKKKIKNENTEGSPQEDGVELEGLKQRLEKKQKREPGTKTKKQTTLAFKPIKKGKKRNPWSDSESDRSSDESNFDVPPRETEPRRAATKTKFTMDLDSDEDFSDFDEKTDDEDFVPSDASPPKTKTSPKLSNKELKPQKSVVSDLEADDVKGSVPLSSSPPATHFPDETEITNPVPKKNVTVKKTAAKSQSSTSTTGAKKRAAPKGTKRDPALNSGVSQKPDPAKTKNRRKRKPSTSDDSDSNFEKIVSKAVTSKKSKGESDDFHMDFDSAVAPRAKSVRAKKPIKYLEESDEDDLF
# CAL-33 [30] = assay: Cell cycle arrest in human CAL33 cells assessed as accumulation at G2 phase at 0.5 uM after 24 hrs flow cytometry
structure (smiles),measurement,setting,value
O=c1c2ccccc2[nH]c2c(CCc3ccc(O)c(O)c3)cccc12,IC50,[1],> 10 µM
same,IC50,HT-29 [2],> 50 µM
COc1ccc(CCc2cccc3c(=O)c4ccccc4[nH]c23)cc1O,IC50,[1],0.51 µM
same,IC50,HT-29 [2],12 µM
CC[C@]1(O)C[C@H]2CN(CCc3c([nH]c4ccccc34)[C@@](C(=O)OC)(c3cc4c(cc3OC)N(C=O)[C@H]3[C@@](O)(C(=O)OC)[C@H](OC(C)=O)[C@]5(CC)C=CCN6CC[C@]43[C@@H]65)C2)C1 [VINCRISTINE],Activity,CAL-33 [3],17.13%
same,Activity,HT-29 [4],16.43%
same,Activity,CAL-33 [5],14.29%
same,Activity,HT-29 [6],5.97%
same,Activity,CAL-33 [7],20.5%
same,Activity,CAL-33 [8],72.5%
same,Activity,HT-29 [9],4.65%
same,Activity,HT-29 [10],72.53%
CC(=O)O[C@@]12CO[C@@H]1C[C@H](O)[C@@]1(C)C(=O)[C@H](O)C3=C(C)[C@@H](OC(=O)[C@H](O)[C@@H](NC(=O)OC(C)(C)C)c4ccccc4)C[C@@](O)([C@@H](OC(=O)c4ccccc4)[C@H]21)C3(C)C.O.O.O [DOCETAXEL],Activity,CAL-33 [3],15.41%
same,Activity,HT-29 [4],7.85%
same,Activity,CAL-33 [5],4.99%
same,Activity,HT-29 [6],0.86%
same,Activity,CAL-33 [7],17.11%
same,Activity,CAL-33 [8],88.2%
same,Activity,HT-29 [9],2.76%
same,Activity,HT-29 [10],88.24%
O=S1(=O)c2ccccc2Nc2c(CCc3ccc(O)c(O)c3)cccc21,IC50,[1],> 10 µM
same,IC50,HT-29 [2],> 100 µM
COc1ccc(CCc2cccc3c(=O)c4ccccc4[nH]c23)cc1,Activity,CAL-33 [3],28.46%
same,Activity,HL-60 [11],25.15%
same,Activity,HT-29 [4],14.55%
same,Activity,CAL-33 [5],4%
same,Activity,HL-60 [12],37.16%
same,Activity,HT-29 [6],0.65%
same,Activity,CAL-33 [7],9.84%
same,IC50,DU-145,0.05 µM
same,IC50,PC-3,0.75 µM
same,IC50,CAL-33 [13],0.037 µM
same,IC50,HL-60 [14],0.1 µM
same,IC50,[1],> 10 µM
same,IC50,HT-29 [2],0.051 µM
same,Activity,CAL-33 [8],57.42%
same,Activity,HL-60 [15],18.5%
same,Activity,HT-29 [9],2.75%
same,Activity,HL-60 [16],15.2%
same,Activity,HT-29 [17],73.1%
same,Activity,CAL-33 [18],35.16%
same,Activity,HL-60 [19],26.55%
same,Activity,CAL-33 [20],33.12%
same,Activity,HT-29 [21],4.6%
same,Activity,HL-60 [22],24.4%
same,Activity,HT-29 [23],21.11%
same,Activity,CAL-33 [24],8.35%
same,Activity,HL-60 [25],34.34%
same,Activity,CAL-33 [26],22.73%
same,Activity,HT-29 [27],0.83%
same,Activity,HL-60 [28],19.58%
same,Activity,HT-29 [10],81.81%
same,inhibition,[29],Active
COc1ccc(CCc2cccc3c2Nc2ccccc2S3(=O)=O)cc1O,IC50,[1],1.25 µM
same,IC50,HT-29 [2],7.2 µM
COc1ccc(CCN2C=CC=C3C2=Nc2ccccc2OS3(=O)=O)cc1,IC50,DU-145,0.017 µM
same,IC50,PC-3,0.475 µM
same,IC50,[1],2.4 µM
same,IC50,HT-29 [2],0.024 µM
COc1cc(CCc2cccc3c2Nc2ccccc2S3(=O)=O)cc(OC)c1OC,IC50,[1],> 10 µM
same,IC50,HT-29 [2],> 100 µM
COc1ccc(S(=O)(=O)Nc2cccnc2Nc2ccc(O)cc2)cc1 [ABT-751],IC50,[1],2.2 µM
same,IC50,HT-29 [2],0.21 µM
COc1ccc(CCc2cccc3c2Nc2ccccc2S3(=O)=O)cc1OC,IC50,[1],> 10 µM
same,IC50,HT-29 [2],> 50 µM
COc1ccc(CCc2cccc3c(=O)c4ccccc4[nH]c23)cc1OC,IC50,[1],> 10 µM
same,IC50,HT-29 [2],> 50 µM
CCC1=C[C@@H]2CN(C1)Cc1c([nH]c3ccccc13)[C@@](C(=O)OC)(c1cc3c(cc1OC)N(C)[C@H]1[C@@](O)(C(=O)OC)[C@H](OC(C)=O)[C@]4(CC)C=CCN5CC[C@]31[C@@H]54)C2 [VINORELBINE],Activity,CAL-33 [3],17.62%
same,Activity,HT-29 [4],21.42%
same,Activity,CAL-33 [5],9.96%
same,Activity,HT-29 [6],1.39%
same,Activity,CAL-33 [7],24.44%
same,Activity,CAL-33 [8],72.8%
same,Activity,HT-29 [9],3.41%
same,Activity,HT-29 [10],72.85%
COc1ccc(CCc2cccc3c2Nc2ccccc2S3(=O)=O)cc1,Activity,HL-60 [11],57.66%
same,Activity,HT-29 [4],73.56%
same,Activity,HL-60 [12],8.22%
same,Activity,HT-29 [6],1.63%
same,IC50,DU-145,0.81 µM
same,IC50,PC-3,> 50 µM
same,IC50,CAL-33 [13],0.627 µM
same,IC50,HL-60 [14],1.65 µM
same,IC50,[1],> 10 µM
same,IC50,HT-29 [2],0.87 µM
same,Activity,HL-60 [15],21.83%
same,Activity,HT-29 [9],8.63%
same,Activity,HL-60 [16],14.77%
same,Activity,HT-29 [17],87.92%
same,Activity,HL-60 [19],24.77%
same,Activity,HT-29 [21],2.46%
same,Activity,HL-60 [22],26.83%
same,Activity,HT-29 [23],8.63%
same,Activity,HL-60 [25],34.12%
same,Activity,HT-29 [27],0.47%
same,Activity,HL-60 [28],12.4%
same,Activity,CAL-33 [30],15.95%
same,inhibition,[29],Active
COc1cc(CCc2cccc3c(=O)c4ccccc4[nH]c23)cc(OC)c1OC,IC50,DU-145,> 100 µM
same,IC50,PC-3,> 100 µM
same,IC50,CAL-33 [13],> 100 µM
same,IC50,HL-60 [14],> 50 µM
same,IC50,[1],> 10 µM
same,IC50,HT-29 [2],> 100 µM
same,inhibition,[29],Active
